An excerpt weighted towards active compounds, which were near 0.55% of everything screened.
OXTR agonist: agonists of human oxytocin receptor | P30559 | CHO-OTR cells, Fluo-8 calcium fluorescence; normalized: DMSO 0%, oxytocin 100% | activation, % at 3 µM | 320,000 compounds, 0.32% hits;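 active = activation above the mean of all tested compounds plus 3 SD, cutoff set per screening run, cut at about 20% in these data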;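 note: peak over basal fluorescence ratio from a 100 s FLIPR kinetic read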
Target sequence (P30559 whole entry, looked up): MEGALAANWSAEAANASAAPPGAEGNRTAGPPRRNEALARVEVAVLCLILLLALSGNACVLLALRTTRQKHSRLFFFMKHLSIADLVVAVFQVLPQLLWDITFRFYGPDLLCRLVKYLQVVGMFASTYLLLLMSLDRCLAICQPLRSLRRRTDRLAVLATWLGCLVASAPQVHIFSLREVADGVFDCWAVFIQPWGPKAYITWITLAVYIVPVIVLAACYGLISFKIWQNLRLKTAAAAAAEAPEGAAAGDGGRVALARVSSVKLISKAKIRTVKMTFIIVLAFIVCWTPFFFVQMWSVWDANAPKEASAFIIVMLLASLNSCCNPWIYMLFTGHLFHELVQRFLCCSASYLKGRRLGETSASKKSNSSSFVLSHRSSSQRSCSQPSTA
TRPML3 ag: activates the human TRPML3 channel; AID 1448; 220,000 compounds, 0.29% hits; HEK293 TRPML3-YFP, Fluo-8 calcium fluorescence; 100% = the carbachol control signal; Q8TDD5; activation, % at 3 µM;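 active = activation above its plate's cutoff, the mean activation of the plate's test wells plus 3 SD, cut at about 12% in these data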;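 note: 0% = DMSO only wells and 100% = carbachol wells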
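Material: HEK293 cells stably carrying human TRPML3-YFP; compound dosing: single dose, 3 µM final nominal compound, 0.3% DMSO final; incubation: 1-h 37 °C dye load, 5-s basal, 120-s post-compound reads; technique: Fluo-8 intracellular calcium fluorescence, excitation 470-495 nm, emission 515-575 nm; read-out basis: percent activation from peak-to-basal fluorescence ratio, scaled between DMSO and carbachol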
V1R ag counter: activates human V1a receptor in oxytocin agonist counter-screen | CHO-V1R cells, Fluo-8 calcium fluorescence, agonist mode; 0% DMSO, 100% 3 nM vasopressin | activation, % at 3 µM | 320,000 compounds, 0.25% hits;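 active = activation above the mean activation of all tested compounds plus 3 SD, per screening run, cut at about 20% in these data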;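 note: signal is peak over basal fluorescence ratio across a 100 second FLIPR read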
TRPN1 ag: agonists of zebrafish TRPN1 channel. HEK293 zebrafish TRPN1-YFP, Fluo-8 calcium fluorescence; 100% = response to 87 µM carbachol. activation, % at 3 µM. 220,000 compounds, 0.18% hits. AID 1424;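 active = activation above its plate's cutoff, the mean activation of test wells on that plate plus 3 SD, cut at about 19% in these data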;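 note: 0% = DMSO alone and 100% = 87 µM carbachol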
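Control set: carbachol 87 µM as high control, DMSO as low control; system: HEK293 stable line with zebrafish TRPN1-YFP; read-out: % activation versus carbachol response; detection: intracellular calcium fluorescence with Fluo-8; doses: single test compound dose, 3 µM nominal, 0.3% DMSO; schedule: dye 1 h 37 °C plus 30 min RT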
OXTR potentiator: human OXTR potentiation. activation, % at 3 µM. CHO-OTR cells, Fluo-8 calcium fluorescence, potentiator mode; 0% = oxytocin EC15, 100% = EC100. P30559. 320,000 compounds, 0.061% hits;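 active = activation above that plate's cutoff, the mean activation of tested compounds plus 3 SD, cut at about 6.6% in these data, passing the limit was not always enough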;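 note: 100% uses oxytocin at 75 nM as the full agonist control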
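Material: human OTR in CHO cells. Compound: 3.0 µM, one dose. Timing: compound 6 min at room temperature before oxytocin, 100 s read. Evaluation: % activation of max/min ratio relative to oxytocin controls. Replication: single well per compound, singlicate. Signal: Fluo-8 calcium dye fluorescence.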
TRPN1 counter: counter-screen for TRPML3 agonists: agonists of zebrafish TRPN1 channel. shares compounds with TRPML3 ag. HEK293 zebrafish TRPN1-YFP, Fluo-8 calcium fluorescence; scaled: carbachol wells 100%, DMSO wells 0%. activation, % at 3 µM. 310 compounds, 10% hits. AID 1525;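 active = mean activation over replicates above a set limit taken from the earlier TRPN1 channel primary screen, cut at about 19% in these data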;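 note: 100% = carbachol and 0% = 0.3% DMSO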
TRPML3 ag conf: human TRPML3 agonism, confirmation. shares compounds with TRPML3 ag. HEK293 TRPML3-YFP, Fluo-8 calcium fluorescence; 100% set by carbachol, 0% by DMSO. AID 1526. activation, % at 3 µM. 310 compounds, 80% hits;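 active = activation above a set limit derived from the earlier primary screen, cut at about 12% in these data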
* marks the source's active call; other numbers are inactive results; . = no result shown.

SMILES	OXTR agonist	TRPML3 ag	V1R ag counter	TRPN1 ag	OXTR potentiator	TRPN1 counter	TRPML3 ag conf
N=C1SCC(=O)N1c1ncc(Cc2cccc(Cl)c2)s1	.	45*	.	4	.	5	26*
CCN1/C(=C\c2ccc3cc(C)ccc3[n+]2CC)Sc2cc(C)c(C)cc21	.	9	.	15	.	.	.
CC(=O)N1CCc2cc(S(=O)(=O)Nc3cccc(C(F)(F)F)c3)ccc21	13	2	9	3	-19	.	.
Cc1ccccc1CN1CCSc2sccc2C1=O	-2	0	-1	-3	-3	.	.
COc1ccccc1C1(CC(=O)N2CCCCC2)CCOC(C(C)C)C1 (centres undefined)	-2	14*	-2	0	-3	-1	11
Cc1ccc(C(=O)NNC(=S)NC(=O)c2ccco2)cc1	45*	28*	64*	18	-15	39*	36*
Cc1ccc(S(=O)(=O)N(C)c2ccccc2)cc1	-2	17*	-2	-2	-8	-2	7
CC(O)CNCc1ccc(-c2ccccc2)cc1 (centres undefined)	4	0	3	2	-3	.	.
CC1(C)CSC(=S)N1S(=O)(=O)c1ccccc1	1	32*	0	0	1	1	20*
Cc1ccc(-c2csc(NC(=O)C3CCN(S(=O)(=O)c4cccs4)CC3)n2)cc1	7	4	5	3	-4	.	.
COc1ccc(S(=O)(=O)NC2CCCC2)c(Cl)c1Cl	-2	35*	-1	-2	2	-2	48*
O=S(=O)(Nc1ccccc1N1CCCCC1)c1ccc(Cl)s1	-1	139*	-2	-3	-1	-2	110*
Cc1cc(N2C(=O)C3C4c5ccccc5C(c5ccccc54)C3C2=O)no1 (centres undefined)	-2	13*	0	-3	-6	-1	9
CC(NC(=S)Nc1cccc(C(F)(F)F)c1)C(C)(C)C (centres undefined)	8	12*	7	13	-12	15	7
C#CCOc1nc(C)cc(C)c1S(=O)(=O)c1ccccc1C	-1	41*	-1	-3	6	-3	61*
CC(=Nc1ccccc1O)c1sc2ccccc2c1O	27*	12*	31*	16	-9	21*	9
CCC(Oc1cc(Cl)ccc1Cl)C(=O)NN1C(=O)C2C3CCC(C3=C(C)C)C2C1=O (centres undefined)	-1	34*	-1	0	-9	2	73*
c1ccc(C(c2ccccc2)c2ccn[nH]2)cc1	0	.	0	.	-4	.	.
CC(C)CC(NC(=O)C(NC(=O)C1OC2OC(C)(C)OC2C2OC(C)(C)OC12)C(C)C)C(=O)O (centres undefined)	2	1	1	1	-12	.	.
COc1ccc(C(=O)Nc2ccc(S(=O)(=O)N3CCCCC3C)cc2)c(OC)c1OC (centres undefined)	3	70*	3	1	-6	1	83*
O=C(Nc1nc(-c2ccc3ccccc3c2)cs1)C1CCN(S(=O)(=O)c2cccs2)CC1	-1	19*	0	0	-5	3	52*
COc1ccc(NC(=O)c2c(N)cnn2C)cc1	0	.	0	.	-6	.	.
COc1ccc2ccccc2c1/C=N/NC(=O)c1cccc(Br)c1	-2	1	0	1	-4	.	.
CC12CCC(C(=O)N(CSC(=S)N/N=C\c3ccccc3)C1=O)C2(C)C (centres undefined)	-2	43*	-1	0	-16	-1	2
COCCNC(=O)c1cc(S(=O)(=O)N2CCOCC2)ccc1SCc1cccc(OC)c1OC	1	0	0	-3	-12	.	.
SMILES	OXTR agonist	TRPML3 ag	V1R ag counter	TRPN1 ag	OXTR potentiator	TRPN1 counter	TRPML3 ag conf
CCCOc1ccc(-c2c(C(=O)N/N=C/c3ccc(OCC)cc3)nnn2-c2nonc2N)cc1	1	0	0	0	10	.	.
O=S(=O)(Cc1cc(Cl)nc(-c2ccccc2)n1)c1ccccc1	-2	19*	-2	-1	0	-1	35*
CC(=O)n1cc([C@H]2C=C(C(=O)NCc3ccccc3)O[C@@H](OCc3ccc(CO)cc3)C2)c2ccccc21	2	0	1	1	-14	.	.
Cc1cc(C)c(S(=O)(=O)Nc2ccccc2-c2ccccc2)c(C)c1	-2	13*	-1	0	-8	0	45*
Cc1cc(C(=O)CSc2nncn2C)c(C)n1-c1ccccc1	0	1	1	0	-8	.	.
COc1ccc(NS(=O)(=O)c2cccc(C(=O)OCC(=O)Nc3cc(C)on3)c2)cc1	4	-1	11	3	-22	.	.
CCOc1ccc(OCC)c(NC(=O)c2nnn(CC(=O)Nc3cc(C)cc(C)c3)c2N)c1	0	.	-1	.	-8	.	.
Cc1nn(C(C)(C)C)c(OC(=O)C2CCCC2)c1S(=O)(=O)c1ccccc1	.	16*	.	0	.	-1	23*
CC1(C)Cc2cccc(Oc3ccc(S(=O)(=O)N4CCCCC4)cn3)c2O1	-2	20*	-1	-2	-14	-1	30*
O=S(=O)(Nc1ccccc1N1CCCCC1)c1cccs1	-4	14*	-2	-2	-1	-2	33*
CCC[C@@H]1C[C@@H](C(=O)NC(C(C)Cl)[C@H]2O[C@H](SC)[C@H](O)[C@@H](O)[C@H]2O)N(C)C1 (some centres undefined)	0	.	0	.	6	.	.
CCC(CC)NC(=O)c1nn(Cc2ccccc2)c(=O)c2ccccc12	-1	.	-1	.	0	.	.
CCCCCc1ccc(OCCCC[n+]2ccccc2)c(CCCCC)c1	9	0	18	-2	-7	.	.
COc1ccc(NC(=O)CSc2ccc3c4c(cccc24)C(=O)c2ccccc2-3)cc1	8	4	9	5	-16	.	.
CN(C)CCCN1C(=O)c2cccc3c(Br)ccc(c23)C1=O	0	1	1	0	2	.	.
CC1=CC(=O)C=C(C)C1=NOS(=O)(=O)c1ccccc1	.	7	.	4	.	.	.
CC(=O)Nc1ccc(S(=O)(=O)Oc2cccc(N3C(=O)C4CC=CCC4C3=O)c2)cc1 (centres undefined)	11	3	13	5	-7	.	.
Cc1ccc(S(=O)(=O)c2c(C)nn(C(C)(C)C)c2OC(=O)C2CCCC2)cc1	1	32*	1	2	-12	2	24*
CN(CCOc1ccccc1)c1ccc(S(=O)(=O)N2CCCCC2)cn1	-2	26*	-1	0	-8	0	52*
CC1=CC(=O)C(C(C)C)=C/C1=N/OS(=O)(=O)c1ccccc1	5	19*	12	16	-18	14	23*
O=C(CNCc1ccc(Cl)cc1)Nc1ccc(C(=O)N2CCCCC2)cc1	5	.	5	.	-2	.	.
COc1ccc(S(=O)(=O)N2CCC(C)CC2)cc1OC	0	.	0	.	-1	.	.

High-throughput results deposited in PubChem BioAssay by The Scripps Research Institute Molecular Screening Center.
